According to ChEMBL document CHEMBL5303300, “EUbOPEN Chemogenomics Library - Multiplex” (2023):
Where “and” joins values, the source holds several entries; their conditions need not be identical. Equal entries are not always repeated.

Tests used:
Format in all cases: toxicity, cell-based
U2OS = experiment: Multiplex assay against U2OS; conditions: human, number of replicates 2
Outline: (§1)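 Cells stained live at seeding with Hoechst33342, BioTracker Green Microtubule Cytoskeleton Dye, MitoTracker Red and Annexin V Alexa Fluor 680 were imaged on a CQ1 microscope at 37°C and 5% CO2 after compound addition. Their classification by CellPathfinder machine-learning gating ran from Hoechst high-intensity objects versus normal cells, to healthy, pyknosed or fragmented nuclei among normal cells, to mitotic or apoptotic among pyknosed cells. Tubulin, mitochondrial-mass and membrane-permeability phenotypes are per cents of healthy-nucleus cells.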

HEK-293T = experiment: Multiplex assay against HEK293T; conditions: human, number of replicates 2; outline: as §1
Fibroblast = experiment: Multiplex assay against human fibroblast; conditions: number of replicates 2; outline: as §1
[1] = 12 h, 1 µM, compound concentration 1 uM
[2] = 12 h, 10 µM, compound concentration 10 uM
[3] = 24 h, 1 µM, compound concentration 1 uM
[4] = 24 h, 10 µM, compound concentration 10 uM
[5] = 48 h, 1 µM, compound concentration 1 uM
[6] = 48 h, 10 µM, compound concentration 10 uM

## COc1cc(OC)cc(-c2cc3cnc(N)nc3nc2NC(=O)NC(C)(C)C)c1
U2OS; [1]
  Population Apoptotic (%): 80% [middle of 4 runs]
  Population Fragmented Nuclei (%): 11% and 5% and 6% and 4%
  Population Healthy Nuclei (%): 80% and 87% and 83% and 89%
  Population Hoechst High Intensity Objects (%): 0%
  Population Membrane Permeable-Phenotype (%): 2% and 0% and 1%
  Population Mitochondria Different-Phenotype (%): 0%
  Population Normal (%): 100%
  Population Pyknosed Nuclei (%): 7% and 6% and 10% and 5%
  Population Tubulin-Different-Phenotype (%): 52% and 94% and 55% and 80%
U2OS; [2]
  Population Healthy Nuclei (%): 85% and 60% and 88% and 65%
  Population Hoechst High Intensity Objects (%): 0%
  Population Membrane Permeable-Phenotype (%): 6% [middle of 4 runs]
  Population Mitochondria Different-Phenotype (%): 0% and 4%
  Population Normal (%): 99% and 100%
  Population Pyknosed Nuclei (%): 10% and 15% and 6% and 9%
  Population Tubulin-Different-Phenotype (%): 64% [middle of 4 runs]
U2OS; [3]
  Population Apoptotic (%): 60% and 84% and 50%
  Population Fragmented Nuclei (%): 3% and 1% and 2%
  Population Healthy Nuclei (%): 89% and 90% and 82% and 86%
  Population Hoechst High Intensity Objects (%): 1% and 0%
  Population Membrane Permeable-Phenotype (%): 0% and 3% and 1%
  Population Mitochondria Different-Phenotype (%): 1% and 0%
  Population Normal (%): 98% and 100%
  Population Pyknosed Nuclei (%): 6% and 8% and 14% and 11%
  Population Tubulin-Different-Phenotype (%): 56% and 85% and 53% and 83%
U2OS; [4]
  Population Apoptotic (%): 54% [middle of 4 runs]
  Population Healthy Nuclei (%): 83% and 68% and 84% and 72%
  Population Hoechst High Intensity Objects (%): 0%
  Population Membrane Permeable-Phenotype (%): 4% [middle of 4 runs]
  Population Mitochondria Different-Phenotype (%): 1% and 8% and 0%
  Population Normal (%): 100%
  Population Pyknosed Nuclei (%): 10% and 16% and 9% and 13%
  Population Tubulin-Different-Phenotype (%): 62% [middle of 4 runs]
U2OS; [5]
  Population Apoptotic (%): 50% and 84% and 60% and 74%
  Population Fragmented Nuclei (%): 3% and 2% and 4%
  Population Healthy Nuclei (%): 86% and 88% and 92%
  Population Hoechst High Intensity Objects (%): 0%
  Population Membrane Permeable-Phenotype (%): 1% and 0%
  Population Mitochondria Different-Phenotype (%): 0% and 1%
  Population Normal (%): 100%
  Population Pyknosed Nuclei (%): 10% and 8% and 4% and 7%
  Population Tubulin-Different-Phenotype (%): 70% and 90% and 59% and 84%
U2OS; [6]
  Population Apoptotic (%): 48% and 69% and 66% and 78%
  Population Healthy Nuclei (%): 87% and 68% and 86% and 64%
  Population Hoechst High Intensity Objects (%): 0%
  Population Membrane Permeable-Phenotype (%): 2% and 9%
  Population Mitochondria Different-Phenotype (%): 0% and 3% and 1%
  Population Mitotic Cells (%): 33% [middle of 4 runs]
  Population Normal (%): 100% and 99%
  Population Pyknosed Nuclei (%): 10% and 16% and 17%
  Population Tubulin-Different-Phenotype (%): 67% [middle of 4 runs]
HEK-293T; [1]
  Population Apoptotic (%): 61% and 63% and 50% and 43%
  Population Fragmented Nuclei (%): 7% and 3% and 2% and 4%
  Population Healthy Nuclei (%): 77% and 80% and 85% and 83%
  Population Hoechst High Intensity Objects (%): 9% and 11% and 10%
  Population Membrane Permeable-Phenotype (%): 6% and 2% and 3% and 1%
  Population Mitochondria Different-Phenotype (%): 15% and 13% and 18% and 20%
  Population Mitotic Cells (%): 38% and 36% and 50% and 56%
  Population Normal (%): 90% and 88% and 89%
  Population Pyknosed Nuclei (%): 15% and 16% and 11%
  Population Tubulin-Different-Phenotype (%): 55% and 48% and 54% and 53%
  Total Cell Count: 713 and 595 and 582 and 616
HEK-293T; [2]
  Population Apoptotic (%): 52% and 55% and 50% and 64%
  Population Fragmented Nuclei (%): 2% and 3% and 7% and 5%
  Population Healthy Nuclei (%): 82% and 86% and 79% and 81%
  Population Hoechst High Intensity Objects (%): 4% and 7% and 12% and 10%
  Population Membrane Permeable-Phenotype (%): 1% and 2%
  Population Mitochondria Different-Phenotype (%): 25% and 15% and 17% and 19%
  Population Mitotic Cells (%): 47% and 44% and 49% and 35%
  Population Normal (%): 95% and 92% and 87% and 89%
  Population Pyknosed Nuclei (%): 14% and 10% and 12%
  Population Tubulin-Different-Phenotype (%): 54% and 47% and 72% and 63%
  Total Cell Count: 524 and 626 and 917 and 726
HEK-293T; [3]
  Population Apoptotic (%): 46% and 54% and 51% and 53%
  Population Fragmented Nuclei (%): 10% and 7% and 8%
  Population Healthy Nuclei (%): 76% and 78% and 82% and 80%
  Population Hoechst High Intensity Objects (%): 10% and 8%
  Population Membrane Permeable-Phenotype (%): 3% and 1% and 2%
  Population Mitochondria Different-Phenotype (%): 5% and 2% and 7%
  Population Mitotic Cells (%): 53% and 45% and 48% and 46%
  Population Normal (%): 89% and 91%
  Population Pyknosed Nuclei (%): 12% and 11% and 9%
  Population Tubulin-Different-Phenotype (%): 28% and 23% and 29% and 30%
  Total Cell Count: 1161 and 950 and 940 and 952
HEK-293T; [4]
  Population Apoptotic (%): 52% and 40% and 48%
  Population Fragmented Nuclei (%): 5% and 4% and 11% and 8%
  Population Healthy Nuclei (%): 85% and 88% and 78% and 82%
  Population Hoechst High Intensity Objects (%): 8% and 9%
  Population Membrane Permeable-Phenotype (%): 3% and 2% and 1%
  Population Mitochondria Different-Phenotype (%): 11% and 4% and 3%
  Population Mitotic Cells (%): 47% and 59% and 51%
  Population Normal (%): 91% and 90%
  Population Pyknosed Nuclei (%): 9% and 6% and 10%
  Population Tubulin-Different-Phenotype (%): 30% and 35% and 38% and 33%
  Total Cell Count: 797 and 901 and 1521 and 1236
HEK-293T; [5]
  Population Apoptotic (%): 16% and 24% and 25% and 17%
  Population Fragmented Nuclei (%): 13% [middle of 4 runs]
  Population Healthy Nuclei (%): 75% and 84% and 83% and 86%
  Population Hoechst High Intensity Objects (%): 8% and 7% and 10%
  Population Membrane Permeable-Phenotype (%): 6% and 3% and 4% and 2%
  Population Mitochondria Different-Phenotype (%): 0%
  Population Mitotic Cells (%): 83% and 75% and 82%
  Population Normal (%): 91% and 92% and 89%
  Population Pyknosed Nuclei (%): 2% and 3% and 4%
  Population Tubulin-Different-Phenotype (%): 12% and 9% and 13% and 16%
  Total Cell Count: 3190 and 2284 and 2394 and 1901
HEK-293T; [6]
  Population Apoptotic (%): 28% and 21% and 14%
  Population Fragmented Nuclei (%): 14% [middle of 4 runs]
  Population Healthy Nuclei (%): 85% and 87% and 73% and 82%
  Population Hoechst High Intensity Objects (%): 9% and 10%
  Population Membrane Permeable-Phenotype (%): 4% and 5% and 2%
  Population Mitochondria Different-Phenotype (%): 0% and 1%
  Population Mitotic Cells (%): 71% and 78% and 85%
  Population Normal (%): 90% and 89%
  Population Pyknosed Nuclei (%): 3% and 2%
  Population Tubulin-Different-Phenotype (%): 15% and 18% and 20%
  Total Cell Count: 1964 and 1991 and 3775 and 2773
Fibroblast; [1]
  Population Apoptotic (%): 28% and 48% and 41% and 34%
  Population Fragmented Nuclei (%): 10% and 16% and 6% and 8%
  Population Healthy Nuclei (%): 72% and 62% and 76% and 70%
  Population Hoechst High Intensity Objects (%): 0% and 11%
  Population Membrane Permeable-Phenotype (%): 7% and 6% and 5%
  Population Mitochondria Different-Phenotype (%): 2% and 0%
  Population Mitotic Cells (%): 71% and 51% and 58% and 65%
  Population Normal (%): 100% and 88%
  Population Pyknosed Nuclei (%): 17% and 20% and 16%
  Population Tubulin-Different-Phenotype (%): 18% and 11% and 9% and 8%
  Total Cell Count: 258 and 266 and 187 and 224
Fibroblast; [2]
  Population Apoptotic (%): 50% and 26% and 38% and 34%
  Population Fragmented Nuclei (%): 8% and 9% and 14% and 12%
  Population Healthy Nuclei (%): 60% and 67% and 71% and 66%
  Population Hoechst High Intensity Objects (%): 0%
  Population Membrane Permeable-Phenotype (%): 4% and 5%
  Population Mitochondria Different-Phenotype (%): 0% and 1%
  Population Mitotic Cells (%): 50% and 73% and 61% and 65%
  Population Normal (%): 100% and 99%
  Population Pyknosed Nuclei (%): 23% [middle of 4 runs]
  Total Cell Count: 176 and 182 and 232 and 229
Fibroblast; [3]
  Population Apoptotic (%): 54% and 53% and 55%
  Population Fragmented Nuclei (%): 8% and 21% and 10%
  Population Healthy Nuclei (%): 74% and 57% and 71% and 65%
  Population Hoechst High Intensity Objects (%): 0% and 13%
  Population Membrane Permeable-Phenotype (%): 4% and 6% and 5%
  Population Mitochondria Different-Phenotype (%): 0% and 1%
  Population Mitotic Cells (%): 45% and 46% and 44%
  Population Normal (%): 99% and 86% and 100%
  Population Pyknosed Nuclei (%): 17% and 21% and 24%
  Population Tubulin-Different-Phenotype (%): 12% [middle of 4 runs]
  Total Cell Count: 260 and 192 and 201
Fibroblast; [4]
  Population Apoptotic (%): 57% and 48% and 65% and 58%
  Population Fragmented Nuclei (%): 11% and 13% and 16% and 18%
  Population Healthy Nuclei (%): 63% and 67% and 70% and 66%
  Population Hoechst High Intensity Objects (%): 0%
  Population Membrane Permeable-Phenotype (%): 5% and 1% and 4%
  Population Mitochondria Different-Phenotype (%): 0% and 1%
  Population Mitotic Cells (%): 42% and 51% and 34% and 41%
  Population Normal (%): 100% and 99%
  Population Pyknosed Nuclei (%): 25% and 18% and 13% and 15%
  Total Cell Count: 187 and 175 and 231 and 236
Fibroblast; [5]
  Population Apoptotic (%): 70% and 65% and 60% and 68%
  Population Fragmented Nuclei (%): 10% and 18% and 12% and 15%
  Population Healthy Nuclei (%): 75% and 63% and 65%
  Population Hoechst High Intensity Objects (%): 0% and 18%
  Population Membrane Permeable-Phenotype (%): 2% and 10% and 8% and 6%
  Population Mitochondria Different-Phenotype (%): 0%
  Population Mitotic Cells (%): 29% and 34% and 40% and 31%
  Population Normal (%): 100% and 81%
  Population Pyknosed Nuclei (%): 13% and 17% and 12% and 19%
  Population Tubulin-Different-Phenotype (%): 7% and 10% and 9% and 6%
  Total Cell Count: 266 and 238 and 205 and 226
Fibroblast; [6]
  Population Apoptotic (%): 74% and 66% and 75% and 69%
  Population Fragmented Nuclei (%): 13% and 10% and 16% and 18%
  Population Healthy Nuclei (%): 65% and 67% and 71% and 69%
  Population Hoechst High Intensity Objects (%): 0%
  Population Membrane Permeable-Phenotype (%): 8% and 0% and 5% and 4%
  Population Mitochondria Different-Phenotype (%): 1% and 0%
  Population Mitotic Cells (%): 25% and 33% and 24% and 30%
  Population Normal (%): 100%
  Population Pyknosed Nuclei (%): 20% and 22% and 12%
  Total Cell Count: 190 and 176 and 237 and 215
